# Measured values published in ChEMBL document CHEMBL1124191, “Design of rat renin inhibitory peptides” (J Med Chem, 1988).
# pIC50: −log10 of the molar value. *1 amine or outer side, *2 acyl side, *3 side chain or, on linkers, in order; H or OH if unused. Where a SMILES comes first, the peptide text is derived from it. [ ]: non-standard residue; d: D form. Ahppa(3S,4S) = O=C(C[C@H](O)[C@H](Cc1ccccc1)N[*:1])[*:2]; ACHPA = O=C(C[C@H](O)[C@H](CC1CCCCC1)N[*:1])[*:2]; 1Nal = N[C@@H](Cc1cccc2ccccc12)C(=O)O; Sta = CC(C)C[C@H](N)[C@@H](O)CC(=O)O; Cha = N[C@@H](CC1CCCCC1)C(=O)O; Chg = N[C@H](C(=O)O)C1CCCCC1; Tle = CC(C)(C)[C@H](N)C(=O)O
# Target: T1, Renin (Rattus norvegicus, UniProt P08424)
# T1 sequence (P08424 whole entry): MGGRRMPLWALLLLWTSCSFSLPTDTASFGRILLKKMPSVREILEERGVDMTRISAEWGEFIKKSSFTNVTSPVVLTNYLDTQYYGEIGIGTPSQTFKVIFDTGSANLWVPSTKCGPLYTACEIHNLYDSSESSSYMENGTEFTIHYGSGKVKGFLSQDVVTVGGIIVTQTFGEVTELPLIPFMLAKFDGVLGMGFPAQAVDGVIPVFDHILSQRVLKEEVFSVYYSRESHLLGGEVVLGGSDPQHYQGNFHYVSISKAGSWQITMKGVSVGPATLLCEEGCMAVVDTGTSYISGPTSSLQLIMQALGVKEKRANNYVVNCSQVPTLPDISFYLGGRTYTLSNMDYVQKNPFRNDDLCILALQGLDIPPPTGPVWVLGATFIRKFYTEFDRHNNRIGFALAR
# Assay: Inhibitory activity against rat plasma renin in vitro.
# Format: cell-free
# Outline: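 Pooled EDTA rat plasma with added PMSF 5 mM, 8-hydroxyquinoline 3 mM and extra EDTA 5 mM, at pH 7.4, mixed with serial 1:10 peptide dilutions (Tris/DMSO), split, and incubated 1 h at 37 and 0 °C.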
row,pIC50,SMILES
1,~3.00,CC(=O)N[C@@H](Cc1c[nH]cn1)C(=O)N1CCC[C@H]1C(=O)N[C@H](CC(C)C)C(=O)N[C@@H](Cc1c[nH]cn1)C(=O)N[C@@H](CC(C)C)[C@@H](O)CC(=O)N[C@@H](CC(C)C)C(=O)N[C@@H](Cc1ccccc1)C(N)=O
2,7.52,CC(=O)N[C@@H](Cc1c[nH]cn1)C(=O)N1CCC[C@H]1C(=O)N[C@@H](Cc1ccccc1)C(=O)N[C@H](C(=O)N[C@@H](CC(C)C)[C@@H](O)CC(=O)N[C@@H](CC(C)C)C(=O)N[C@@H](Cc1ccccc1)C(N)=O)C(C)C
3,6.51,CC(=O)N[C@@H](Cc1cnc[nH]1)C(=O)N1CCC[C@H]1C(=O)N[C@@H](Cc1ccccc1)C(=O)N[C@@H](CC(C)C)C(=O)N[C@@H](CC(C)C)[C@@H](O)CC(=O)N[C@@H](CC(C)C)C(=O)N[C@@H](Cc1ccccc1)C(N)=O
4,~3.00,CC(=O)N[C@@H](Cc1c[nH]cn1)C(=O)N1CCC[C@H]1C(=O)N[C@@H](Cc1ccccc1)C(=O)N[C@H](CC(C)C)C(=O)N[C@@H](CC(C)C)[C@@H](O)CC(=O)N[C@@H](CC(C)C)C(=O)N[C@@H](Cc1ccccc1)C(N)=O
5,5.04,CC(=O)N[C@@H](Cc1c[nH]cn1)C(=O)N1CCC[C@H]1C(=O)N[C@@H](CC(C)C)C(=O)N[C@@H](Cc1c[nH]cn1)C(=O)N[C@@H](CC(C)C)[C@@H](O)CC(=O)N[C@@H](CC(C)C)C(=O)N[C@@H](Cc1ccccc1)C(N)=O
6,~3.00,CC(=O)N[C@@H](Cc1c[nH]cn1)C(=O)N1CCC[C@@H]1C(=O)N[C@H](C)C(=O)N[C@@H](Cc1c[nH]cn1)C(=O)N[C@@H](CC(C)C)[C@@H](O)CC(=O)N[C@@H](CC(C)C)C(=O)N[C@@H](Cc1ccccc1)C(N)=O
7,~3.00,CC(=O)N[C@@H](Cc1c[nH]cn1)C(=O)N1CCC[C@@H]1C(=O)N[C@@H](Cc1ccccc1)C(=O)N[C@H](C)C(=O)N[C@@H](CC(C)C)[C@@H](O)CC(=O)N[C@@H](CC(C)C)C(=O)N[C@@H](Cc1ccccc1)C(N)=O
8,6.57,CC(=O)N[C@@H](Cc1cnc[nH]1)C(=O)N1CCC[C@H]1C(=O)N[C@@H](Cc1ccccc1)C(=O)N[C@@H](Cc1cnc[nH]1)C(=O)N[C@@H](CC(C)C)[C@@H](O)CC(=O)N[C@@H](CC(C)C)C(=O)N[C@H](C(N)=O)C(C)C (Ac-HPFH[Sta]LV-NH2)
9,6.80,CC(=O)N[C@@H](Cc1c[nH]cn1)C(=O)N1CCC[C@H]1C(=O)N[C@@H](Cc1ccccc1)C(=O)N[C@@H](Cc1c[nH]cn1)C(=O)N[C@@H](CC(C)C)[C@@H](O)CC(=O)N[C@@H](CC(C)C)C(=O)N[C@@H](CC1CCCCC1)C(N)=O (Ac-HPFH[Sta]L[Cha]-NH2)
10,5.55,CC(=O)N[C@@H](Cc1c[nH]cn1)C(=O)N1CCC[C@H]1C(=O)N[C@@H](Cc1ccccc1)C(=O)N[C@@H](Cc1c[nH]cn1)C(=O)N[C@@H](CC(C)C)[C@@H](O)CC(=O)N[C@H](C(=O)N[C@@H](Cc1ccccc1)C(N)=O)C(C)C (Ac-HPFH[Sta]VF-NH2)
11,5.57,CC(=O)N[C@@H](Cc1c[nH]cn1)C(=O)N1CCC[C@H]1C(=O)N[C@@H](Cc1ccccc1)C(=O)N[C@@H](Cc1c[nH]cn1)C(=O)N[C@@H](CC(C)C)[C@@H](O)CC(=O)N[C@@H](CC1CCCCC1)C(=O)N[C@@H](Cc1ccccc1)C(N)=O (Ac-HPFH[Sta][Cha]F-NH2)
12,6.40,CC(=O)N[C@@H](Cc1c[nH]cn1)C(=O)N1CCC[C@H]1C(=O)N[C@@H](Cc1ccccc1)C(=O)N[C@H](C(=O)N[C@@H](CC(C)C)[C@@H](O)CC(=O)N[C@@H](CC(C)C)C(=O)N[C@@H](Cc1ccccc1)C(N)=O)C(C)(C)C (Ac-HPF[Tle][Sta]LF-NH2)
13,6.66,CC(=O)N[C@@H](Cc1c[nH]cn1)C(=O)N1CCC[C@H]1C(=O)N[C@@H](Cc1cccc2ccccc12)C(=O)N[C@@H](Cc1c[nH]cn1)C(=O)N[C@@H](CC(C)C)[C@@H](O)CC(=O)N[C@@H](CC(C)C)C(=O)N[C@@H](Cc1ccccc1)C(N)=O (Ac-HP[1Nal]H[Sta]LF-NH2)

# Continued, molecule first:
row,SMILES,pIC50
1,CC(=O)N[C@@H](Cc1cnc[nH]1)C(=O)N1CCC[C@H]1C(=O)N[C@@H](Cc1ccccc1)C(=O)N[C@@H](Cc1cnc[nH]1)C(=O)N[C@@H](CC(C)C)[C@@H](O)CC(=O)N[C@@H](CC(C)C)C(=O)N[C@@H](Cc1ccccc1)C(N)=O,6.68
2,CC(=O)N[C@@H](Cc1cnc[nH]1)C(=O)N1CCC[C@H]1C(=O)N[C@@H](Cc1ccccc1)C(=O)N[C@@H](Cc1cnc[nH]1)C(=O)N[C@@H](CC1CCCCC1)[C@@H](O)CC(=O)N[C@@H](CC(C)C)C(=O)N[C@@H](Cc1ccccc1)C(N)=O,7.30
3,CC(=O)N[C@@H](Cc1cnc[nH]1)C(=O)N1CCC[C@H]1C(=O)N[C@@H](Cc1ccccc1)C(=O)N[C@H](C(=O)N[C@@H](CC1CCCCC1)[C@@H](O)CC(=O)N[C@@H](CC(C)C)C(=O)N[C@@H](Cc1ccccc1)C(N)=O)C(C)C,7.48
4,CC(=O)N[C@@H](Cc1ccccc1)C(=O)N1CCC[C@H]1C(=O)N[C@@H](Cc1ccccc1)C(=O)N[C@H](C(=O)N[C@@H](CC(C)C)[C@@H](O)CC(=O)N[C@@H](CC(C)C)C(=O)N[C@@H](Cc1ccccc1)C(N)=O)C(C)C (Ac-FPFV[Sta]LF-NH2),7.38
5,"CC(=O)N[C@@H](Cc1cnc[nH]1)C(=O)N1CCC[C@H]1C(=O)N[C@@H](Cc1ccccc1)C(=O)N[C@@H](Cc1cnc[nH]1)C(=O)N[C@@H](Cc1ccccc1)[C@@H](O)CC(=O)N[C@@H](CC(C)C)C(=O)N[C@@H](Cc1ccccc1)C(N)=O (Ac-HPFH[Ahppa(3S,4S)]LF-NH2)",6.82
6,CC(=O)N[C@@H](Cc1cnc[nH]1)C(=O)N1CCC[C@H]1C(=O)N[C@@H](Cc1ccccc1)C(=O)N[C@@H](Cc1cnc[nH]1)C(=O)N[C@@H](CC(C)C)[C@@H](O)CC(=O)N[C@H](C(=O)N[C@@H](Cc1ccccc1)C(N)=O)C(C)(C)C (Ac-HPFH[Sta][Tle]F-NH2),5.72
7,"CC[C@H](C)[C@H](NC(=O)[C@H](Cc1ccccc1)NC(=O)[C@@H]1CCCN1C(=O)[C@H](Cc1cnc[nH]1)NC(C)=O)C(=O)N[C@@H](Cc1ccccc1)[C@@H](O)CC(=O)N[C@@H](CC(C)C)C(=O)N[C@@H](Cc1ccccc1)C(N)=O (Ac-HPFI[Ahppa(3S,4S)]LF-NH2)",5.90
8,CC(=O)N[C@@H](Cc1cnc[nH]1)C(=O)N1CCC[C@H]1C(=O)N[C@@H](Cc1ccccc1)C(=O)N[C@H](C(=O)N[C@@H](CC(C)C)[C@@H](O)CC(=O)N[C@@H](CC(C)C)C(=O)N[C@@H](Cc1ccccc1)C(N)=O)C1CCCCC1 (Ac-HPF[Chg][Sta]LF-NH2),5.60
9,CC(=O)N[C@@H](Cc1cnc[nH]1)C(=O)N1CCC[C@H]1C(=O)N[C@@H](Cc1c[nH]c2ccccc12)C(=O)N[C@@H](Cc1cnc[nH]1)C(=O)N[C@@H](CC(C)C)[C@@H](O)CC(=O)N[C@@H](CC(C)C)C(=O)N[C@@H](Cc1ccccc1)C(N)=O (Ac-HPWH[Sta]LF-NH2),6.62
10,CC(=O)N[C@@H](Cc1cnc[nH]1)C(=O)N1CCC[C@H]1C(=O)N[C@@H](CC1CCCCC1)C(=O)N[C@@H](Cc1cnc[nH]1)C(=O)N[C@@H](CC(C)C)[C@@H](O)CC(=O)N[C@@H](CC(C)C)C(=O)N[C@@H](Cc1ccccc1)C(N)=O (Ac-HP[Cha]H[Sta]LF-NH2),6.19
11,COc1ccc(C[C@H](NC(C)=O)C(=O)N2CCC[C@H]2C(=O)N[C@@H](Cc2ccccc2)C(=O)N[C@H](C(=O)N[C@@H](CC(C)C)[C@@H](O)CC(=O)N[C@@H](CC(C)C)C(=O)N[C@@H](Cc2ccccc2)C(N)=O)C(C)C)cc1 (Ac-Y(Me)PFV[Sta]LF-NH2),7.47
12,CC(=O)N[C@@H](Cc1cccc2ccccc12)C(=O)N1CCC[C@H]1C(=O)N[C@@H](Cc1ccccc1)C(=O)N[C@H](C(=O)N[C@@H](CC(C)C)[C@@H](O)CC(=O)N[C@@H](CC(C)C)C(=O)N[C@@H](Cc1ccccc1)C(N)=O)C(C)C (Ac-[1Nal]PFV[Sta]LF-NH2),7.30
13,CC(=O)N[C@H](C(=O)N1CCC[C@H]1C(=O)N[C@@H](Cc1ccccc1)C(=O)N[C@H](C(=O)N[C@@H](CC(C)C)[C@@H](O)CC(=O)N[C@@H](CC(C)C)C(=O)N[C@@H](Cc1ccccc1)C(N)=O)C(C)C)C1CCCCC1 (Ac-[Chg]PFV[Sta]LF-NH2),6.55
14,CC[C@H](C)[C@H](NC(=O)C[C@H](O)[C@H](CC1CCCCC1)NC(=O)[C@H](Cc1c[nH]cn1)NC(=O)[C@H](Cc1ccccc1)NC(=O)[C@@H]1CCCN1C(=O)[C@H](Cc1c[nH]cn1)NC(=O)[C@@H]1CCCN1)C(=O)N[C@@H](Cc1ccccc1)C(N)=O (H-PHPFH[ACHPA]IF-NH2),7.19
15,"CC[C@H](C)[C@H](NC(=O)C[C@H](O)[C@H](Cc1ccccc1)NC(=O)[C@H](Cc1c[nH]cn1)NC(=O)[C@H](Cc1ccccc1)NC(=O)[C@@H]1CCCN1C(=O)[C@H](Cc1c[nH]cn1)NC(=O)[C@@H]1CCCN1)C(=O)N[C@@H](Cc1ccccc1)C(N)=O (H-PHPFH[Ahppa(3S,4S)]IF-NH2)",6.43
16,"CC(C)[C@H](NC(=O)C[C@H](O)[C@H](Cc1ccccc1)NC(=O)[C@H](Cc1c[nH]cn1)NC(=O)[C@H](Cc1ccccc1)NC(=O)[C@@H]1CCCN1C(=O)[C@H](Cc1c[nH]cn1)NC(=O)[C@@H]1CCCN1)C(=O)N[C@@H](Cc1ccc(O)cc1)C(=O)N[C@@H](CCCCN)C(N)=O (H-PHPFH[Ahppa(3S,4S)]VYK-NH2)",5.89
17,CC[C@H](C)[C@H](NC(=O)C[C@H](O)[C@H](CC(C)C)NC(=O)[C@H](Cc1c[nH]cn1)NC(=O)[C@H](Cc1ccccc1)NC(=O)[C@@H]1CCCN1C(=O)[C@H](Cc1c[nH]cn1)NC(=O)[C@@H]1CCCN1)C(=O)N[C@@H](Cc1ccccc1)C(N)=O (H-PHPFH[Sta]IF-NH2),5.00
18,CC(C)C[C@H](NC(=O)C[C@H](O)[C@H](CC(C)C)NC(=O)[C@H](Cc1cnc[nH]1)NC(=O)[C@H](Cc1ccccc1)NC(=O)[C@@H]1CCCN1C(=O)[C@H](Cc1cnc[nH]1)NC(=O)[C@@H]1CCCN1)C(=O)N[C@@H](Cc1ccccc1)C(N)=O (H-PHPFH[Sta]LF-NH2),6.62
